According to PMC2887662 (Journal of medicinal chemistry, 2010):
“Also recorded” adds a separate entry of the source.

Legend:
[1] = system: panel of six different human tumor cell lines; assay: Antiproliferative activity, panel of six cell lines; assay type: cell-based; conditions: for IC50: Homo sapiens, read-out: IC50 values, range against the cell lines; for antiproliferative activity (in words): six human tumor cell lines
Procedure, shortened: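 Cells in RPMI-1640 (Jurkat, HL-60, K562) or DMEM (MCF7, A549, HeLa) with 10% FBS and penicillin/streptomycin. 8 × 10^3 cells/well were preincubated 18 h, then exposed to a range of test compound concentrations in complete medium for 72 h at 37 °C, 5% CO2. Viability was read by MTT.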

[2] = system: PARP and Bcl-2 in Jurkat cells; assay: Western blot for PARP cleavage and Bcl-2 expression; assay type: cell-based, human; conditions: 50 nM; for PARP cleavage: 24 h
Procedure, shortened: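 Jurkat cells were treated with test compound for varying times, washed in cold PBS and lysed on ice for 30 min. Lysates were spun at 15000g, 4 °C, 10 min, and protein was measured by BCA. 20 µg protein per lane was run on 7.5–15% SDS–PAGE and blotted to PVDF. Blots were probed with rabbit anti-Bcl-2 or anti-PARP (1:1000, 2 h, RT), then HRP secondary, and developed by ECL. Blots were stripped and reprobed for β-actin as loading control.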

Jurkat cells [3] = assay: Flow cytometric cell cycle analysis, Jurkat; assay type: cell-based, human
Jurkat cells [4] = assay: Mitochondrial ROS production; assay type: cell-based, human; conditions: up to 72 h, HE and H2DCFDA
Procedure, shortened: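 After different treatment times, cells are pelleted and resuspended in HBSS containing hydroethidine (2.5 µM) or H2DCFDA (0.1 µM). They are incubated for 30 min at 37 °C, spun and resuspended in HBSS. Fluorescence is recorded directly by flow cytometry, with excitation at 488 nm and emission at 585 nm (ethidium, from superoxide) or 530 nm (DCF, from peroxides).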

[5] = system: chick aortic vascular sprouts; assay: Chick aortic ring assay; assay type: cell-based; conditions: 30 min incubation
Procedure, shortened: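 Aortic arches from day 14 chick embryos were cut into cross-sectional slices and embedded in Matrigel with complete medium. Endothelial sprouts or channels formed over 24–48 h. Various concentrations of test compound were then added, and vascular channels were photographed before and 30 min after addition.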

Jurkat cells [6] = assay: Annexin-V/PI apoptosis assay; assay type: cell-based, human; conditions: 50 nM, 24-72 h
Procedure, shortened: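 After treatment for different times, Jurkat cells are co-stained with annexin-V-FITC (per the kit instructions) and PI. They are analysed by flow cytometry with excitation at 488 nm and emission filters at 525 nm (FITC, green) and 585 nm (PI, red). Externalised phosphatidylserine is scored as annexin-V positive cells.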

[7] = system: caspase-3 in Jurkat cells; assay: Caspase-3 activation by flow cytometry; assay type: cell-based, human; conditions: 50 nM, 24, 48, 72 h
Procedure, shortened: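 After different incubation times with test compound, cells are pelleted and fixed in Cytofix buffer for 20 min, then washed with Perm/Wash. They are stained for 30 min with a FITC-conjugated antibody against the human active caspase-3 fragment, washed and analysed by flow cytometry. Results are given as percentage of caspase-3 active fragment positive cells.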

HeLa cells = assay: Flow cytometric cell cycle analysis, HeLa; assay type: cell-based, human; conditions: for G2/M cell population: 30 nM, 48 h, control 12%; for cell cycle effect in HeLa: 7 to 250 nM, 24 h
HUVECs expressing GFP = assay: Endothelial cell shape change assay; assay type: cell-based, human; conditions: 30 min after drug addition
Procedure, shortened: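 GFP-expressing HUVECs were grown in EGM-2 with endothelial cell growth supplement and seeded on collagen-coated slides 1 day before assay. Morphology and GFP fluorescence were imaged by confocal microscopy before and at several times after test compound addition. The GFP-positive cell area was quantified by image analysis.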

Jurkat cells [8] = assay: Mitochondrial membrane potential; assay type: cell-based, human; conditions: 50 nM
Procedure, shortened: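 Mitochondrial potential is probed with the lipophilic cation JC-1. After different treatment times, cells are pelleted and resuspended in HBSS containing 1 µM JC-1, held for 10 min at 37 °C, then spun and resuspended in HBSS. Polarised mitochondria form aggregates with shifted emission. On depolarisation, JC-1 monomers emit at 530 nm.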

Q: With `COc1ccc(/C=C\c2cc(OC)c(OC)c(OC)c2)cc1O` [CA-4, combretastatin A-4, reference compound] as the compound, how does the IC50 [1] read?
A: 4 to 370 nM

Q: With `COc1cc(-n2ncnc2-c2ccccc2)cc(OC)c1OC` [Compound 4a] as the compound, how does the “antiproliferative activity (in words)” value [1] read?
A: did not yield active compounds

Q: For `COc1cc(-n2ncnc2-c2ccc(F)cc2)cc(OC)c1OC` [Compound 4b], which “antiproliferative activity (in words)” value [1] is on record?
A: did not yield active compounds

Q: How did the “antiproliferative activity (in words)” value [1] turn out when `COc1cc(-n2ncnc2-c2cccc(F)c2)cc(OC)c1OC` [Compound 4c] was run?
A: did not yield active compounds

Q: `COc1cc(-n2ncnc2-c2ccc(Cl)cc2)cc(OC)c1OC` [Compound 4d] was tested. Which “antiproliferative activity (in words)” value [1] did it give?
A: did not yield active compounds

Q: With `COc1cc(-n2ncnc2-c2ccc(Cl)c(Cl)c2)cc(OC)c1OC` [Compound 4f] as the compound, how does the “antiproliferative activity (in words)” value [1] read?
A: did not yield active compounds

Q: With `COc1cccc(-c2ncnn2-c2cc(OC)c(OC)c(OC)c2)c1` [Compound 4i] as the compound, how does the “antiproliferative activity (in words)” value [1] read?
A: dramatic drop of potency; also recorded: inactivity

Q: With `COc1ccccc1-c1ncnn1-c1cc(OC)c(OC)c(OC)c1` [Compound 4j] as the compound, how does the “antiproliferative activity (in words)” value [1] read?
A: dramatic drop of potency

Q: How did the Bcl-2 expression [2] turn out when `CCOc1ccc(-c2ncnn2-c2cc(OC)c(OC)c(OC)c2)cc1` [Compound 4l, 1-(3,4,5-Trimethoxyphenyl)-5-(4-ethoxyphenyl)-1H-1,2,4-triazole] was run?
A: decreased expression of Bcl-2

Q: What about the PARP cleavage [2] of the same compound?
A: extensive formation of the typical 89 kDa fragment of PARP

Q: What about the “cell cycle effect in Jurkat” value (Jurkat cells [3]) of the same compound?
A: significant block in the G2/M phase

Q: What about the ROS production (Jurkat cells [4]) of the same compound?
A: induced the production of large amounts of ROS

Q: And the “effect on vascular sprouts from chick aortic ring” value [5]?
A: disrupted formation of vascular sprouts

Q: And the “induction of apoptosis (annexin-V positive cells)” value (Jurkat cells [6])?
A: significant induction of apoptotic cells after 24 h

Q: What about the caspase-3 activation [7] of the same compound?
A: activation of caspase-3 in a time-dependent manner

Q: And the G2/M cell population (HeLa cells)?
A: over 70%

Q: What about the “cell cycle effect in HeLa” value (HeLa cells) of the same compound?
A: clear G2/M arrest pattern in a concentration-dependent manner

Q: And the “lowest concentration causing HUVEC retraction and membrane blebs” value (HUVECs expressing GFP)?
A: 0.5 µM

Q: And the “mitochondrial transmembrane potential (JC-1)” value (Jurkat cells [8])?
A: depolarization of the mitochondrial membrane potential

Q: How did the “antiproliferative activity (in words)” value [1] turn out when `CCOc1cccc(-c2ncnn2-c2cc(OC)c(OC)c(OC)c2)c1` [Compound 4m] was run?
A: inactivity

Q: For `CCOc1ccc(-c2ncnn2-c2cc(OC)c(OC)c(OC)c2)cc1Cl` [Compound 4o, 5-(3-Chloro-4-ethoxyphenyl)-1-(3,4,5-trimethoxyphenyl)-1H-1,2,4-triazole], which Bcl-2 expression [2] is on record?
A: decreased expression of Bcl-2

Q: What about the PARP cleavage [2] of the same compound?
A: extensive formation of the typical 89 kDa fragment of PARP

Q: And the IC50 [1]?
A: 3 to 20 nM

Q: What about the “cell cycle effect in Jurkat” value (Jurkat cells [3]) of the same compound?
A: significant block in the G2/M phase

Q: And the ROS production (Jurkat cells [4])?
A: induced the production of large amounts of ROS

Q: What about the “induction of apoptosis (annexin-V positive cells)” value (Jurkat cells [6]) of the same compound?
A: significant induction of apoptotic cells after 24 h

Q: What about the caspase-3 activation [7] of the same compound?
A: activation of caspase-3 in a time-dependent manner

Q: And the G2/M cell population (HeLa cells)?
A: over 70%

Q: And the “cell cycle effect in HeLa” value (HeLa cells)?
A: clear G2/M arrest pattern in a concentration-dependent manner

Q: What about the “mitochondrial transmembrane potential (JC-1)” value (Jurkat cells [8]) of the same compound?
A: depolarization of the mitochondrial membrane potential

Q: How did the “antiproliferative activity (in words)” value [1] turn out when `COc1cc(-n2ncnc2-c2cccc([N+](=O)[O-])c2)cc(OC)c1OC` [Compound 4r] was run?
A: did not yield active compounds
